# Compounds with a hit are over-represented: about 12% of the library has one in this group of screens.
# L major viab: reduces viability of Leishmania major promastigotes; resazurin fluorescence viability; inhibition, % at 10 µM; actives 9% (n = 200,000); AID 1063; in the data active = inhibition above about 50%;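 note: promastigotes grown with compound for 44 hours at 28 °C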
# WT yeast gro inh: growth inhibition of WT yeast, mitochondrial fusion screen; actives 2.1% (n = 190,000); mitochondrial fusion phenotypic screen, WT strain; inhibition, % at 10 µM; in the data active = inhibition above about 58%; tested in S. cerevisiae
# KCC2 mod: KCC2 (human) Cl- transport modulation. AID 1456. Q9H2X9. B-score of Tl+ flux slope (higher = more flux/activation; lower = inhibition) at 10 µM. actives 2.2% (n = 190,000). KCC2 cells, thallium flux FluoZin-2 fluorescence;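 active = thallium flux slope and its plate-corrected score both differing from the plate sample mean at a set confidence after two filtering rounds, in either direction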;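 note: slope of fluorescence scaled to starting intensity during 10 to 20 s after thallium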
# Diaph inh CS: counter-screen for diaphorase-based assays: diaphorase inhibitors and chemical oxidizers; inhibition, % at 20 µM; AID 1217; actives 0.69% (n = 190,000); diaphorase resazurin-to-resorufin fluorescence, NADH, 16 min; bacterial (C. kluyveri) enzyme, not human;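 active = primary screen inhibition at 20 µM above a set limit, cut at about 50% in these data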
#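 Benchmarks: positive control wells lacking NADH, neutral wells with DMSO only. System: bacterial diaphorase enzyme (C. kluyveri). Input: 0.14 U/mL diaphorase, enzyme working solution. Detection: resorufin fluorescence, excitation 544 nm, emission 590 nm. Times: 16-min room-temperature incubation before reading.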
# ROMK primary: modulates human ROMK potassium channel activity; Tet-inducible ROMK, thallium flux fluorescence; actives lie on both sides; B-score at 10 µM; actives 2% (n = 130,000);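 active = signal ratio slope over the read window, or its plate-corrected B-score, at least 3 SD from the plate mean, either direction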;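 note: B-score of the F/F0 ratio slope over 7 to 12 s after thallium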
# Diaph act CS: diaphorase activation or chemical reduction counter-screen; Diaphorase/resazurin coupled assay, resorufin fluorescence, 16 min; hits give high values; 1 = vehicle wells, 0 = NADH-free wells; activation factor at 20 µM; actives 0.005% (n = 190,000); AID 1229;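 active = diaphorase activity raised at least twofold by the compound at 20 µM; inactive = activation factor below 2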
#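 Material: bacterial diaphorase enzyme (C. kluyveri); amount: enzyme 0.07 U/mL final; reagent: NADH substrate 0.114 mM plus resazurin dye 0.1 mM, final; doses: single compound dose of 20 µM, 1% DMSO final; timing: 16 min enzyme reaction, ambient temperature; measured by: fluorescence of resorufin, 544 nm excitation, 590 nm emission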
# KCC2 sec1: KCC2 (human) modulation, secondary assay. HEK293-KCC2, thallium flux, FluoZin2 fluorescence; hits give high values. actives 15% (n = 3,700). normalised thallium flux (F/F0 slope) at 10 µM. shares compounds with KCC2 mod. AID 1713;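 active = thallium flux slope above the same plate's solvent-only control mean plus 3 SD; inconclusive = the two replicate wells disagree; inactive = no significant difference from solvent-only control wells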
# KCC2 bumet counter: bumetanide-insensitive thallium flux in KCC2 cells with ouabain, counter-screen; HEK293-KCC2 + bumetanide/ouabain, thallium flux FluoZin2; hits give high values; normalized thallium flux at 10 µM; actives 49% (n = 3,700); shares compounds with KCC2 mod;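 active = thallium entry rate above the same plate's blocked-transporter control wells by more than 3 SD; inconclusive = the two repeat wells disagree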;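 note: raw slope of fluorescence over initial fluorescence between 10 and 20 s after thallium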
# KCC2 secondary2: KCC2 (human) modulation, second secondary assay | HEK293-KCC2, thallium flux FluoZin2 fluorescence; actives lie on both sides; F/F0 rise rate, 10–20 s post-thallium | shares compounds with KCC2 mod | normalized thallium flux at 10 µM | actives 23% (n = 3,700) | AID 1715;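 active = thallium flux slope more than 3 SD above or below the plate's solvent-only control mean, mostly below; inconclusive = the two repeat wells disagreed; inactive = no significant shift from solvent-only controls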
# HEK counter1: acts in parental HEK cells, KCC2 counter-screen; actives 46% (n = 3,700); thallium flux rate (normalised fluorescence) at 10 µM; shares compounds with KCC2 mod; HEK293 parental cells, thallium flux FluoZin2, ouabain; baseline-ratio fluorescence slope, 10–20 s after thallium;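 active = thallium flux rate significantly above the same plate's solvent-only control wells, beyond their mean plus 3 SD; inconclusive = the two replicate wells gave conflicting results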
# KCC2 retest ouab: confirmation of human KCC2 modulators with ouabain; shares compounds with KCC2 mod; HEK293-KCC2, thallium flux FluoZin2 fluorescence; bidirectional: low = inhibitor, high = activator; raw Tl+ flux slope (below DMSO = inhibition, above = activation) at 10 µM; actives 48% (n = 3,700);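 active = thallium flux slope beyond 3 SD from same-plate DMSO control mean in most replicates, usually higher, sometimes lower; inconclusive = repeat tests gave conflicting results; inactive = no significant difference from controls in most replicates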;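 note: slope of initial-normalized fluorescence between seconds 10 and 20 after thallium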
# HEK293 Tl flux2: acts in parental HEK cells, second KCC2 counter-screen. actives 33% (n = 3,700). HEK293 parental, thallium flux FluoZin-2 fluorescence slope. thallium flux slope at 10 µM. shares compounds with KCC2 mod;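 active = thallium flux slope above the same plate's solvent-control mean plus 3 SD in both duplicate wells; inconclusive = duplicate wells that disagreed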;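 note: run without ouabain in cells lacking the KCC2 cotransporter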
# Numbers stand for hits; - = inactive; ? = inconclusive; . = not tested or not shown.
SMILES,L major viab,WT yeast gro inh,KCC2 mod,Diaph inh CS,ROMK primary,Diaph act CS,KCC2 sec1,KCC2 bumet counter,KCC2 secondary2,HEK counter1,KCC2 retest ouab,HEK293 Tl flux2
Cn1cnc2c1c(=O)[nH]c(=O)n2C,.,.,-,.,.,.,-,-,-,-,-,-
O=C(OC(C(=O)NC1CCCC1)c1ccccn1)c1cccs1 (centres undefined),-,-,-,-,.,-,.,.,.,.,.,.
COc1ccc(OC)c(/C(O)=C/C(=O)C(=O)Nc2cc(C)ccc2OC)c1,93,-,4,-,-,-,-,0.022,-,0.016,0.027,0.018
CN1C(=O)/C(=C/c2cc3c(cc2Br)OCO3)NC1=S,-,-,7.1,-,-,-,?,0.023,-,0.013,0.031,-
CCC(C)NS(=O)(=O)c1ccc(OCC(=O)N2CCCCC2)cc1 (centres undefined),-,.,-,-,-,-,.,.,.,.,.,.
Cc1cc(Cl)ccc1OCCCC(=O)NCCCn1ccnc1,-,-,-,-,-,-,.,.,.,.,.,.
O=C(Oc1c(-c2ccccc2)oc2ccccc2c1=O)c1ccccc1,-,-,.,-,-,-,0.014,0.068,-,?,0.055,?
Cc1c(NC2=C(Cl)C(=O)N(c3ccccc3)C2=O)c(=O)n(-c2ccccc2)n1C,-,-,-4.35,-,-,-,?,-,-,-,-,-
COc1cccc(C(=O)OCC(=O)NC(=O)NC2CCCC2)c1O,-,-,11,-,-,-,-,0.017,-,0.02,0.027,0.014
COc1ccc(CCN(C)C(=O)C2CCN(Cc3ccccc3)CC2)cc1OC,-,-,-,-,-,-,.,.,.,.,.,.
O=C(NNC(=O)c1sccc1-n1cccc1)c1ccc(F)cc1,-,-,.,-,-,-,-,0.017,-,?,0.026,-
Cc1cccc(/N=C/c2c(C)[nH]n(-c3ccccc3)c2=O)n1,.,.,18,.,.,.,-,0.032,-,0.012,?,?
CCNS(=O)(=O)c1ccc2c3c(cccc13)C(=O)N2,-,-,-,-,-,-,.,.,.,.,.,.
COc1ccccc1C(=O)NNC(=O)c1ccc(NC(=O)C(C)C)cc1,-,-,-,-,-,-,.,.,.,.,.,.
CC(=O)c1cccc(NC(=O)COC(=O)COc2c(Cl)cc(Cl)c3ccc(C)nc23)c1,-,-,4.6,-,.,-,-,0.019,-,0.013,-,0.011
O=C(CSCc1ccc(Cl)cc1)Nc1cc([N+](=O)[O-])ccc1O,-,-,-3.4,-,-,-,-,-,0.022,0.0062,0.014,0.0083
CCOc1ccc(CN(C(=O)c2oc3ccccc3c2C)C2CCS(=O)(=O)C2)cc1 (centres undefined),-,-,-,-,.,-,-,-,-,-,-,-
CCn1c2ccccc2c2cc(CN3CCN(C(=O)c4ccco4)CC3)ccc21,-,.,-,-,.,-,.,.,.,.,.,.
Cc1nc(C(=O)NNC(=O)c2ccc(Cl)cc2)cs1,.,.,9.89,.,-,.,?,0.0254,-,0.0123,-,?
O=S(=O)(NC1CCN(Cc2ccccc2)CC1)c1ccc(Cl)cc1,.,.,-,.,.,.,.,.,.,.,.,.
CC/C(=C(\c1ccc(O)cc1)c1ccc(OCCN(C)C)cc1)c1ccccc1,.,-,-,-,.,-,.,.,.,.,.,.
CC(/C=N/n1c(COc2ccccc2)n[nH]c1=S)=C\c1ccco1,.,.,121,.,.,.,0.015,0.17,-,0.055,0.046,0.014

# High-throughput results from PubChem BioAssay.
